Experimental data reported in ChEMBL document CHEMBL4422612, “Small Molecule Inhibitor that Stabilizes the Autoinhibited Conformation of the Oncogenic Tyrosine Phosphatase SHP2” (J Med Chem, 2019).
Substitutions are numbered along the chain they refer to.

Assays:
[1] = target: T1, Tyrosine-protein phosphatase non-receptor type 11 (Mus musculus) (UniProt P35235); assay: Inhibition of SHP2 in mouse Ba/F3 cells assessed as reduction in IL3-stimulated AKT phosphorylation pretreated for 4 hrs followed by IL3 stimulation and measured after 5 to 60 mins by Western blot analysis; format: cell-based
T1 sequence (whole entry): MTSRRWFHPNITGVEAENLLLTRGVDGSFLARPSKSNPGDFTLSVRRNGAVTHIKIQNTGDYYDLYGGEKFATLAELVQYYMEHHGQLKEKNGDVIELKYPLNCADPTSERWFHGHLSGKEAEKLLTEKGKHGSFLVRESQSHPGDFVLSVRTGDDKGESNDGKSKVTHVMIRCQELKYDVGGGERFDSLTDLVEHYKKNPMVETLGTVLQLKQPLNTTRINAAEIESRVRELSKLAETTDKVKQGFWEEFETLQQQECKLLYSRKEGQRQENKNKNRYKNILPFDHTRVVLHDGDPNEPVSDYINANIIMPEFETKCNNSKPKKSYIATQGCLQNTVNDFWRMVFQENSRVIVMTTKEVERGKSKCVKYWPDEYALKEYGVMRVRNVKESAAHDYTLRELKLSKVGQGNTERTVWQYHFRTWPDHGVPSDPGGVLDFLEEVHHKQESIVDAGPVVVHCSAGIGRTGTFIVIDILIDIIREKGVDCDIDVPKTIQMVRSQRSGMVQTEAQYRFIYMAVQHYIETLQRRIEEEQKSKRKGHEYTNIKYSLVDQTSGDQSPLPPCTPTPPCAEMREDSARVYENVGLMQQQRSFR
How it was run: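 Ba/F3 cells starved overnight in serum- and cytokine-free RPMI1640. Treated with 20 µM compound for 4 h, then IL-3 (2 ng/mL) for the indicated times. RIPA lysates (50 µg) immunoblotted for p-Erk, p-Akt, p-Jak2 and p-Stat5, then reprobed for total proteins. Representative of three experiments.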

[2] = target: T2, Tyrosine-protein phosphatase non-receptor type 11 (Homo sapiens) (UniProt Q06124); assay: Mixed type inhibition of human wild-type full length SHP2 assessed as substrate [Et] at 10 uM using H-Glu-Phe-pTyr-Ala-Glu-Val-Gly-Arg-Ser-Pro-Pro-Asp-Pro-Ala-Lys as substrate by Lineweaver-Burk plot analysis (reference value: 0.029 uM)
T2 sequence (whole entry): T1 sequence (whole entry) with V450M, V550A, R590K

inhibition [1]: Dose-dependent effect
Activity [2]: 0.029 µM
Compound: CCOc1cc(O)c(C(=O)/C=C/c2ccc(Cl)cc2Cl)cc1CN1CCC=C(n2c(=O)[nH]c3ccccc32)C1
